Assay results published in the EternaBench riboswitch data.

Test system: MS2 coat protein
Assay: apparent Kd, MS2 coat protein; higher = weaker binding; RNA-MaP array; FMN 200 µM where present
How it was run: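 Designs were transcribed by stalled E. coli RNA polymerase on Illumina sequencing-chip clusters. They were titrated with SNAP-549-labelled MS2 coat protein from 0.7 or 1.5 nM, doubling to 3 µM, without and then with constant ligand. Buffer: 100 mM Tris-HCl pH 7.5, 80 mM KCl, 4 mM MgCl2, BSA, DTT, yeast tRNA, Tween-20. Green signal was normalised to red-channel RNA signal and control-cluster median Fmax. Apparent Kd is the median of filtered per-cluster binding-curve fits.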

[1] = designed as: OFF switch for flavin mononucleotide, no ligand
[2] = ligand present: flavin mononucleotide, designed as: OFF switch for flavin mononucleotide
[3] = designed as: ON switch for flavin mononucleotide, no ligand
[4] = ligand present: flavin mononucleotide, designed as: ON switch for flavin mononucleotide

Row | Sequence | apparent Kd [1] [µM] | apparent Kd [2] [µM] | apparent Kd [3] [µM] | apparent Kd [4] [µM]
1 | CCAUGGUGGGCAGGAUAUCGUCCAGCUUGCAGACGAGAAGGGCUUAAACAUGAGGAUCACCCAUGUGAAAAGCGGGUUGUCCAA | 0.0265 | 0.131 |  | 
2 | UGCCAGUUAGGAUAUGCACGCGCCGGUGACCUGCUACGGCUACAUGAGGAUCACCCAUGUAGAAGGAACUGGGC | 0.0196 | 0.0203 |  | 
3 | UCGAAGAAGCAAGGAUAUCAAUAUUAGCAAAAUAUGACAUGAGGAUCACCCAUGUAAAUAUGGAGUGAGAAGGUGCAAUAAUUU |  |  | 0.274 | 0.149
4 | UAACCAGUCCAGAAGGUGACGUCUGAAACUAGUCAAGGAUAUGGGUUGGUCCACGGUCGGCUACAUGAGGAUCACCCAUGUACC |  |  | 0.0328 | 0.00833
5 | UGCCAGGAGGAGAAGGGAGCACAUGAGGAUCACCCAUGUGGUCCGGGCUGCUCAGGAUAUCCUAACUGUACGCAUUACUACGAA | 0.119 | 0.0232 |  | 
6 | ACAUGAGGAUCACCCAUGUUGAUAGUAGAAGGGACAGAGAAGUAGUAACAUGAGGAUCACCCAUGUCAGGAUAUGCGAAUUGGA |  |  | 0.0352 | 0.0301
7 | UACAGCGUAGAUAAUUAUGUUACAUGAGGAUCACCCAUGUCAUAGGAUAUGCAGUGGAAUACACUGCAGAAGGAUGCAUCGCUG | 0.0147 | 0.0185 |  | 
8 | CUGCCUUAUGUAGGAUAUGCAUAGCGUUGCUAUGCAGAAGGACAUGAGGAUCACCCAUGUAUGUUAUCAAUACAUAUCUGGCAG | 0.0169 | 0.0532 |  | 
9 | UUUAUUAAUUAGAAGGCAUGAUGAAUUACAAUAGACAUGAGGAUCACCCAUGUGUAUUCAUGUCAUGAGGAUAUAGUCAUAUAU |  |  | 0.0103 | 0.00727
10 | UUUUUGUGAGGAUAUCAGUAGUAAAUAAAUAAAAUUACUACUGAGAAGGCACAUGAGGAUCACCCAUGUUUUUU | 0.0404 | 0.0951 |  | 
11 | GUCAUGUAAGGAUAUCUUACAUGUGACUUCGGUCACUGUCAAGAGAAGGUACAUGAGGAUCACCCAUGUUCGAC | 0.0172 | 0.0218 |  | 
12 | UCAACCAGCGCCAGUUGAACAUGAGGAUCACCCAUGUACUCCAGAAGGCCGCCCAAGAACGGAGUGGAGGAUAUGGAGGUUCUC |  |  | 0.0285 | 0.0185
13 | CGACACAUGAGGGUCUCCCAUGACAUGAGGAUCACCCAUGUGCAGGAUAUACGUGUGAUGGUAUAGUAGAAGGGCACUCUAUGU | 0.0416 | 0.058 |  | 
14 | UUUCCGCGAGGAUAUGCGGGUUGUGCUUUUCAUUUCUUAUAACAUGAGGAUCACCCAUGUAGAAGGUGCUUCUU | 0.151 | 0.144 |  | 
15 | AAAAAGUGAGGAUAUACAUGAGGAUCACCCAUGUAAUAAAAAAAAAGGGUGGAAGAAAGUAGAAGGCACCAAAA | 0.0624 | 0.356 |  | 
16 | AUGGUACAUGAGGAUCACCCAUGUCAGGAUAUCGGCUGUGACGUGAAAAGAGUGUUAGCGAGAAGGGACUGCAA | 0.0373 | 0.0431 |  | 
17 | UCAAUCAUGUAAGGAUAUGCAGCCGAAACGGCUGCAGAAGGUACUAUAAUUACAUGAGGAUCACCCAUGUUAUAAAAUUUAUAU |  |  | 0.169 | 0.0352
18 | GGACGUCACAUGAACAUGAGGAUCACCCAUGUAAAUUCUCAUGAGGAUAUGGAUCCUAAUUGGAUCCAGAAGGCAUGGACGUCC |  |  | 0.96 | 0.373
19 | AGUUAUUCAGGAUAUGGUGUGUUAUACAUGAGGAUCACCCAUGUAGAUCCUGGUUAGGCCUCAGAAGGGAAUGUUC | 0.182 | 0.183 |  | 
20 | AUUUGCCUAGGAUAUACUCGGGCCCGCUCAUACUCCAAUGGACAUGAGGAUCACCCAUGUAGAAGGAGGAACCA | 0.016 | 0.02 |  | 
21 | GUGGUGCAUAUACGUGGAGGUACAUGAGGAUCACCCAUGUAAGAGGAUAUGCGGAUACUAGCUCAGCAGAAGGCUUACAAAUGA | 0.0131 | 0.0515 |  | 
22 | GUGCGGUAGGAGAAGGACGGAGGCUUCAUUACAUACAUGAGGAUCACCCAUGUAGGAUAUCCUACCUCACGCGGCCUCCUUCUG | 0.00652 | 0.00765 |  | 
23 | CAGUACAGAGGAUAUACAUGAGGAUCACCCAUGUGUUUCAGCUAGGAGACUAGCGAGUGUAGAAGGCUGUACUG | 0.0374 | 0.36 |  | 
24 | CAGUACUGAGGAUAUACAUGAGGAUCACCCAUGUGUUCCAGCUAGGAAACUAGCUAAAGUAGAAGGCAGUACUG | 0.0219 | 0.424 |  | 
25 | AAAUAGUUAGGAUAUACAUGAGGAUCACCCAUGUGGACUGAUGGCGAUUGAUUCAGUGGUAGAAGGGACUCAAA | 0.0374 | 0.0564 |  | 
26 | UGGUAGUAGGGAGGAUAUGGGAAGAUACAUGAGGAUCACCCAUGUUUAAGAAUGCCGAGAGGCAACUAGAAGGCCCUAGUACCU |  |  | 0.324 | 0.0237
27 | UUGGACAGCUAGAGCUGUUAAGUACAUGAGGAUCACCCAUGUCAGGAUAUCCUUCCGCAAUGCGAGGAGAAGGGACAGGGUCCC | 0.0647 | 0.149 |  | 
